These results are taken from ChEMBL document CHEMBL4011634 (J Med Chem, 2017).

The subject of data set [1] is Rattus norvegicus. Kind of data set: Antiarthritic activity in MIA-induced osteoarthritis Lewis rat model assessed as decrease in aggrecan degradation products by measuring ARGNV levels in synovial fluid at 30 mg/kg, po bid starting on day 3 post MIA induction measured at 4 hrs post single oral dose on day 7 by ELISA relative to control. It counts as functional. More on the design: scale not given: the % may be the effect or the level left. The method in brief: (§1)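 Male Lewis rats aged 7-8 weeks received 3 mg freshly prepared MIA (sodium salt) in 0.9% saline intra-articularly into the right knee on day 0, with saline alone in the left knee. Inhibitor or vehicle (1% hydroxyethyl cellulose, 0.25% Tween 80, 0.05% antifoam) was given PO BID from day 3, with a single dose on day 7. Knees were saline-lavaged 4 h later, and aggrecan fragments were quantified by ELISA.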
In general terms: ELISA stands for enzyme-linked immunosorbent assay.

The target in data set [2] is Macrophage metalloelastase (Homo sapiens, UniProt P39900). The experiment in a line: Inhibition of human MMP12 using Mca-PQGL-(3-[2, 4-dinitrophenyl]-L-2, 3-diaminopropionyl)-AR-OH as substrate after 2 to 4 hrs by fluorescence assay.
Macrophage metalloelastase, sequence (P39900 whole entry): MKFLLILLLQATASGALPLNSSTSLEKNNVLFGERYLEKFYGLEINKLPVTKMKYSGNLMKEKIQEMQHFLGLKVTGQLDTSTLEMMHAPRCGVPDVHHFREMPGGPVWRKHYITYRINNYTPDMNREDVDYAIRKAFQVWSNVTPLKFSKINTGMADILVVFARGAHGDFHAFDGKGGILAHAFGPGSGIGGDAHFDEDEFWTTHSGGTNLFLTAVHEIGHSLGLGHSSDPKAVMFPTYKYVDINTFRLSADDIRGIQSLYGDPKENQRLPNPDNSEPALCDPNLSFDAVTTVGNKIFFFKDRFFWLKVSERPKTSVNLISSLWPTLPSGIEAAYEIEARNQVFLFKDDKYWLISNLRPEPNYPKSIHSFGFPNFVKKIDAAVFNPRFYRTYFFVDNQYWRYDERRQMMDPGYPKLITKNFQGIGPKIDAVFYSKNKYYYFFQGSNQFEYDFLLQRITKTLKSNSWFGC
For data set [3], the system named is Rattus norvegicus. Kind of data set: Drug metabolism in po or iv dosed bile-duct cannulated rat assessed as glutathione conjugation by HPLC-MS analysis. Type of data set: ADME, organism-based. The settings on record: in vivo.
The nature of data set [4]: Half life in rat at 1 mg/kg, iv. Type of data set: ADME, organism-based. As to conditions: in vivo.
Data set [5] can be described thus: Plasma concentration in rat at 10 mg/kg, po measured at 12 hrs post dose. It counts as ADME, organism-based.
For data set [6], the system named is Rattus norvegicus. Kind of data set: Antiarthritic activity in MIA-induced osteoarthritis Lewis rat model assessed as decrease in aggrecan degradation products by measuring ARGNV levels in synovial fluid at 10 mg/kg, po bid starting on day 3 post MIA induction measured at 4 hrs post single oral dose on day 7 by ELISA relative to control. It counts as functional. Also on record: scale not given: the % may be the effect or the level left. The method in brief:
as §1

Data set [7] in a line: Oral bioavailability in rat at 10 mg/kg. Type of data set: ADME, organism-based. The settings on record: in vivo.
Data set [8] concerns Rattus norvegicus. Kind of data set: Antiarthritic activity in MIA-induced osteoarthritis Lewis rat model assessed as decrease in aggrecan degradation products by measuring ARGNV levels in synovial fluid at 75 mg/kg, po bid starting on day 3 post MIA induction measured at 4 hrs post single oral dose on day 7 by ELISA relative to control. It counts as functional. More on the design: scale not given: the % may be the effect or the level left. In outline: as §1

Data set [9] can be described thus: AUC (0 to 24 hrs) in rat at 1 mg/kg, iv. It counts as ADME, organism-based. More on the design: time < 24 hr, dose 1 mg/kg, route intravenous. As to conditions: in vivo. The method in brief: (§2)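 Rat plasma pharmacokinetics after IV dosing at 1 mg/kg or oral dosing at 10 mg/kg. Plasma concentrations were followed to 24 h.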
Data set [10] is described as follows: Cmax in rat at 10 mg/kg, po. Also on record: dose 10 mg/kg, route oral. The settings on record: in vivo. Type of data set: ADME, organism-based.
The nature of data set [11]: Cmax in rat at 1 mg/kg, iv. It counts as ADME, organism-based. More on the design: dose 1 mg/kg, route intravenous. As to conditions: in vivo.
Data set [12] can be described thus: Tmax in rat at 10 mg/kg, po. It counts as ADME, organism-based. As to conditions: in vivo.
The nature of data set [13]: Half life in rat at 10 mg/kg, po. Type of data set: ADME, organism-based. The settings on record: in vivo.
Data set [14] in a line: Clearance in rat at 1 mg/kg, iv. It counts as ADME, organism-based. As to conditions: in vivo.
The next data set concerns the target Stromelysin-1 (Homo sapiens, UniProt P08254). The experiment in a line: Inhibition of human MMP3 using Mca-PQGL-(3-[2, 4-dinitrophenyl]-L-2, 3-diaminopropionyl)-AR-OH as substrate after 2 to 4 hrs by fluorescence assay.
A short description of data set [15]: Volume of distribution in rat at 1 mg/kg, iv. Type of data set: ADME, organism-based. The settings on record: in vivo.
Data set [16] in a line: Plasma concentration in rat at 1 mg/kg, iv measured at 12 hrs post dose. It counts as ADME, organism-based.
A short description of data set [17]: AUC (0 to 24 hrs) in rat at 10 mg/kg, po. Type of data set: ADME, organism-based. As to conditions: in vivo. More on the design: dose 10 mg/kg, time < 24 hr, route oral. The method in brief:
as §2

Data set [18] addresses 72 kDa type IV collagenase (Homo sapiens, UniProt P08253). Kind of data set: Inhibition of human MMP2 using Mca-PQGL-(3-[2, 4-dinitrophenyl]-L-2, 3-diaminopropionyl)-AR-OH as substrate after 2 to 4 hrs by fluorescence assay.
The target in data set [19] is Matrix metalloproteinase-14 (Homo sapiens, UniProt P50281). Kind of data set: Inhibition of human MMP14 using Mca-PQGL-(3-[2, 4-dinitrophenyl]-L-2, 3-diaminopropionyl)-AR-OH as substrate after 2 to 4 hrs by fluorescence assay.
The target in the next data set is Collagenase 3 (Homo sapiens, UniProt P45452). The experiment in a line: Inhibition of human MMP13 using Mca-PQGL-(3-[2, 4-dinitrophenyl]-L-2, 3-diaminopropionyl)-AR-OH as substrate after 2 to 4 hrs by fluorescence assay.
Data set [20] addresses T1, A disintegrin and metalloproteinase with thrombospondin motifs 5 (Homo sapiens, UniProt Q9UNA0).
T1 sequence (Q9UNA0 whole entry): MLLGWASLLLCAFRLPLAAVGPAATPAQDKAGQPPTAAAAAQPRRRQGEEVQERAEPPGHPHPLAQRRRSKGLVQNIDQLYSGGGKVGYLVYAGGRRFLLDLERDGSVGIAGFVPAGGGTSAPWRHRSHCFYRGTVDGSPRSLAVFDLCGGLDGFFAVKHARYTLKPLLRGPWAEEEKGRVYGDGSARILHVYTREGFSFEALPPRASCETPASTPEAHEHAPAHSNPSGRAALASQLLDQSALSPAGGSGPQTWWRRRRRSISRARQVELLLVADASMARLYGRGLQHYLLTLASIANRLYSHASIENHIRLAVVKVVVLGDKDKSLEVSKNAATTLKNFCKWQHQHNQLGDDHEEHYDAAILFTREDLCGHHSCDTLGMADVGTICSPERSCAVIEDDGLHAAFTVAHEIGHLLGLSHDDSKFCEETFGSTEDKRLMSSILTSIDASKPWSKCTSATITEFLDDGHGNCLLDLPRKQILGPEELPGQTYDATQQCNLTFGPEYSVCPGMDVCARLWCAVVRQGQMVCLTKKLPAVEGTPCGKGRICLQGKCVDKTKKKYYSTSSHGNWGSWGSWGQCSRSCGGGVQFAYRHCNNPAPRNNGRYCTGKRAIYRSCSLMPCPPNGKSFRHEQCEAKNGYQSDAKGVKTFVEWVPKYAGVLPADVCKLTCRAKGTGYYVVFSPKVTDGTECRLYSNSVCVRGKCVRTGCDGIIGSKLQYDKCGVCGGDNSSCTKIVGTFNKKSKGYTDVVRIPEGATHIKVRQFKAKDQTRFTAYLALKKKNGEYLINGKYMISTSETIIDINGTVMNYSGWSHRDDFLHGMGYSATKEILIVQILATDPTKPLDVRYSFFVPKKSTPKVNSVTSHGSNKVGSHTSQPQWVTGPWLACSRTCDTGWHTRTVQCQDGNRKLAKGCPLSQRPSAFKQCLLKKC
Kind of data set: Inhibition of human ADAMTS5 using VQTVTWPDMELPLPRNITEGEARGSVILTVKPIFEVSPSPLKG peptide as substrate after 3 hrs by Alphascreen assay. (In general: In Alpha technology, singlet oxygen from a donor bead excites a nearby acceptor bead.)

Data set [21] has as its target T2, A disintegrin and metalloproteinase with thrombospondin motifs 4 (Homo sapiens, UniProt O75173).
T2 sequence (O75173 whole entry): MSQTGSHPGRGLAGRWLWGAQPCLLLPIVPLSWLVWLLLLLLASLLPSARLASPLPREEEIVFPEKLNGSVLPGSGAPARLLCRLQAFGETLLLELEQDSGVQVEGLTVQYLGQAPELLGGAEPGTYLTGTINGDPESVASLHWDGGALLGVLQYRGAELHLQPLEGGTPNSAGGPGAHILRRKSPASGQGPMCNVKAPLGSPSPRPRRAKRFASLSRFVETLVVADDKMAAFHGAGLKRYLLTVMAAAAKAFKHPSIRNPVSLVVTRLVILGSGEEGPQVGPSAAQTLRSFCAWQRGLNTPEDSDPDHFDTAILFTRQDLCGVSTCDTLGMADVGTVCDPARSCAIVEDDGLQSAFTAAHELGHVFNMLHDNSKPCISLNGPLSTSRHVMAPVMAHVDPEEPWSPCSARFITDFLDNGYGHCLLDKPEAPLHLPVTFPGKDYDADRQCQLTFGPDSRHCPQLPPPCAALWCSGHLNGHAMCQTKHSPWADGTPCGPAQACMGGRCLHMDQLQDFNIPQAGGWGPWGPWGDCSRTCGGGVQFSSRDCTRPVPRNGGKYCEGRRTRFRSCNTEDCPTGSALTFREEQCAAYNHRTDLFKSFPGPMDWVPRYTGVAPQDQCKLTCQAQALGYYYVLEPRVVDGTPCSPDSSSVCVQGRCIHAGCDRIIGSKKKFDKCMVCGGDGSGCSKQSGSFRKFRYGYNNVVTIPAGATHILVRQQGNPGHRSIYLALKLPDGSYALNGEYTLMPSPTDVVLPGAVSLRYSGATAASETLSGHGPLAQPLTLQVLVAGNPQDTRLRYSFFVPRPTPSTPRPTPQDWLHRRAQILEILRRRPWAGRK
Kind of data set: Inhibition of human ADAMTS4 using VQTVTWPDMELPLPRNITEGEARGSVILTVKPIFEVSPSPLKG peptide as substrate after 3 hrs by Alphascreen assay.

The target of data set [22] is T1, A disintegrin and metalloproteinase with thrombospondin motifs 5. The experiment in a line: Inhibition of human ADAMTS5 using VQTVTWPDMELPLPRNITEGEARGSVILTVKPIFEVSPSPLKG peptide as substrate after 3 hrs in the presence of 50% Lewis rat plasma by Alphascreen assay.

72 kDa type IV collagenase, sequence (P08253 whole entry): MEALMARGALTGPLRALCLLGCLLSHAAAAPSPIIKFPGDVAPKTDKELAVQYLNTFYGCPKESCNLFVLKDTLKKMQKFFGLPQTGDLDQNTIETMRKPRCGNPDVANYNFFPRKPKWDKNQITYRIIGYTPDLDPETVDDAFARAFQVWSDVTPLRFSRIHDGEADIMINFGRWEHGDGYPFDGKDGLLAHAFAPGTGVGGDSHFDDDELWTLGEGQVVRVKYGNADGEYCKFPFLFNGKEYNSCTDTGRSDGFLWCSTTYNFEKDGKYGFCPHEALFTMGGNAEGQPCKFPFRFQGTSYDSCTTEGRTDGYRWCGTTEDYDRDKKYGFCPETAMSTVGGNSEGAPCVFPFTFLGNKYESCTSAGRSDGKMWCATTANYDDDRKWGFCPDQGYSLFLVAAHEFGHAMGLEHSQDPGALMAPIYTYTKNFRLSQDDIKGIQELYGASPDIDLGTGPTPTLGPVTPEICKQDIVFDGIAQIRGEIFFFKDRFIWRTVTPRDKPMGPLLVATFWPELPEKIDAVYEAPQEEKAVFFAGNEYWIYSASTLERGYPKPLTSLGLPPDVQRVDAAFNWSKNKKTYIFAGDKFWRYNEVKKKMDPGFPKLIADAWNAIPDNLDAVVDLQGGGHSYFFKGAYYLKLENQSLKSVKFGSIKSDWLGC
Stromelysin-1, sequence (P08254 whole entry): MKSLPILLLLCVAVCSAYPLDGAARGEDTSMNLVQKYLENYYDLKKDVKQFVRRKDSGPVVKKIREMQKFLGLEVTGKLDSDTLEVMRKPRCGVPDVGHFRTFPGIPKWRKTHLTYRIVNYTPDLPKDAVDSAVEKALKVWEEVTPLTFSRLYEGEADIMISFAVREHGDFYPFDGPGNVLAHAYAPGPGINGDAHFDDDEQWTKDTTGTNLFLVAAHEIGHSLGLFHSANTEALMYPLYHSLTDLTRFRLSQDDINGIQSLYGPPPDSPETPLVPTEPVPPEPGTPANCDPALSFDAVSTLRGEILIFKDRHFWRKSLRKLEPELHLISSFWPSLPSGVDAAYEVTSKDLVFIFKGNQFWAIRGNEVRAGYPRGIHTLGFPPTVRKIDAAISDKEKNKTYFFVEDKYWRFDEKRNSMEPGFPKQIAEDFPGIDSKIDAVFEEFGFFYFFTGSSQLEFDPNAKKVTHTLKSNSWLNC

Turning to `C[C@@]1(O)CCCN(S(=O)(=O)c2ccc(OCc3ccc(F)cc3Cl)cc2)[C@H]1C(=O)NO`, the Activity in the data set with Rattus norvegicus [1] is 50%. Also, in [2], the IC50 was below 1 nM. In the data set with Rattus norvegicus [3], the Drug metabolism entry is on record as “Metabolite_Notdetected”.
In data set [2], `C[C@]1(CNC(=O)COc2ccc(Cl)cc2)NC(=O)NC1=O` returned an IC50 of 70 nM.
In the case of `CC(C)[C@H](Cc1ccc(C(F)(F)F)cc1)C(=O)NC[C@@]1(C2CC2)NC(=O)NC1=O`, the Drug metabolism result in the data set with Rattus norvegicus [3] is recorded as “Metabolite_Notdetected”.
Take `CC(C)(Cc1ccc(C(F)(F)F)cc1)C(=O)NC[C@@]1(C2CC2)NC(=O)NC1=O`: in the data set with Rattus norvegicus [3], the Drug metabolism result is on record as “Metabolite_Notdetected”.
For `O=C1NC(=O)[C@](CNC(=O)[C@@H](Cc2ccc(C(F)(F)F)cc2)C2CC2)(C2CC2)N1`, the results for the half-life in data set [4] and in data set [13] were 1.5 h and 2.6 h, respectively. The Activity worked out at 52% with Rattus norvegicus [1], 41% with Rattus norvegicus [6] and 53% with Rattus norvegicus [8]. The values for the concentration at 12 h in data set [5] and in data set [16] were 29 nM and below 5 nM, respectively. Also, the bioavailability in data set [7] was 100%. Further, the area under the curve AUC(0-t) at 24 h was 1.3 µM·h in data set [9] and 22 µM·h in data set [17]. The peak concentration (Cmax) in data set [10] amounted to 6600 nM; in [11], 1600 nM. For the same molecule, the Tmax in data set [12] amounted to 0.5 h. In addition, the clearance in [14] is 33 mL/min/kg. The molecule further gave an IC50 at Stromelysin-1 above 100000 nM. The Vd in data set [15] came to 4.3 L/kg. In the data set on Rattus norvegicus [3], the Drug metabolism entry was “Metabolite_Notdetected”.
As to `C[C@H](Cc1ccc(C(F)(F)F)cc1)C(=O)NC[C@@]1(C2CC2)NC(=O)NC1=O`, the Drug metabolism entry in the data set with Rattus norvegicus [3] was “Metabolite_Notdetected”.
Molecule `CC[C@H](Cc1ccc(C(F)(F)F)cc1)C(=O)NC[C@@]1(C2CC2)NC(=O)NC1=O` returned a half-maximal inhibitory concentration (IC50) in data set [18] of 3000 nM. Moreover, the Drug metabolism entry with Rattus norvegicus [3] is “Metabolite_Notdetected”.
Turning to `C[C@@H](Cc1ccc(C(F)(F)F)cc1)C(=O)NC[C@@]1(C2CC2)NC(=O)NC1=O`, the IC50 in data set [18] was found to be 280 nM; in data set [19], 1600 nM; in data set [2], 7 nM; on Stromelysin-1, 2000 nM; against Collagenase 3 it was 340 nM. In addition, the Drug metabolism result in the data set with Rattus norvegicus [3] is listed as “Metabolite_Notdetected”.
In data set [2], `O=C1NC(=O)[C@](CNC(=O)c2cc3cc(C(F)(F)F)ccc3o2)(C2CC2)N1` registered an IC50 of 9 nM.
Consider `O=C(CCc1ccc(C(F)(F)F)cc1)NC[C@@]1(C2CC2)NC(=O)NC1=O`, for which the 50% inhibitory concentration (IC50) is 5 nM in [20]; 4 nM in data set [21]; 310 nM in data set [18]; 3400 nM in data set [19]; 5 nM in data set [2]; 660 nM at Stromelysin-1. The values for the IC50 (in data set [22]; against Collagenase 3) were 52 nM and 320 nM, respectively. In the data set on Rattus norvegicus [3], the Drug metabolism result is listed as “Metabolite_Notdetected”.

A word on the IC50: it is the concentration that inhibits the measured activity by half. By half-life is commonly meant the time in which the quantity being followed falls by half. For orientation: bioavailability means the share of a dose that reaches the circulation, judged against a reference dose that is usually intravenous. As a reminder, the AUC(0-t) is exposure summed from dosing to a finite time, without extrapolation to infinity. The term Cmax denotes the highest concentration seen after dosing. Usually Tmax stands for the time from dosing to the highest level. Broadly, the clearance is a measure of how efficiently the substance is removed, as volume per time. One may read the Vd as a proportionality between amount in the body and measured concentration, not a real space.
